Reference: ChEMBL document CHEMBL2331355, “Synthesis, structure activity relationship and mode of action of 3-substitutedphenyl-1-(2,2,8,8-tetramethyl-3,4,9,10-tetrahydro-2H,8H-pyrano[2,3-f]chromen-6-yl)-propenones as novel anticancer agents in human leukaemia HL-60 cells” (Eur J Med Chem, 2013)
The source made the active and inactive calls. The rule behind the calls is not given here.

Legend:
[1] = tested on: HL-60; test: Cell cycle arrest in human HL60 cells assessed as accumulation of G0/G1 phase cells at 10 uM after 24 hrs by PI staining-based flow cytometric analysis (reference value: 48%); assay type: functional
[2] = tested on: MDA-MB-435; test: Growth inhibition of human MDA-MB-435 cells at 50 uM after 48 hrs by MTT assay; assay type: functional; settings: MDA-MB-435, 48 h, read-out: GI
Outline: (§1)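 Single-concentration MTT screen at 50 µM over 48 h in 96-well plates. Compounds giving >50% inhibition were rescreened at 30 µM. OD read at 570 nm, reference 620 nm. Result expressed as % growth inhibition versus untreated control. Mitomycin C, adriamycin or 5-fluorouracil used as positive controls. Mean ± SD of three independent experiments.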

[3] = tested on: PC-3; test: Growth inhibition of human PC3 cells at 30 uM after 48 hrs by MTT assay; assay type: functional, cell-based; outline: as §1
[4] = tested on: HL-60; test: Induction of mitochondrial membrane potential loss in human HL60 cells at 20 uM after 24 hrs by rhodamine-123 staining method (reference value: 7%); assay type: functional
Outline: (§2)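 HL-60 cells (1 × 10⁶/2 ml/well) treated 24 h at 15 or 20 µM, then incubated with rhodamine-123 (200 nM) for 40 min. Loss of dye uptake measured by flow cytometry. Camptothecin (4 µM, 6 h) as positive control. Representative of three experiments.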

[5] = tested on: HL-60; test: Cell cycle arrest in human HL60 cells assessed as decrease in G2/M phase cells after 24 hrs by PI staining-based flow cytometric analysis; assay type: functional
[6] = tested on: Caco-2; test: Cytotoxicity against human Caco2 cells after 48 hrs by MTT assay; assay type: functional, cell-based; settings: Caco-2, 48 h
Outline: (§3)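 MTT assay in 96-well plates, 48 h exposure across 1–100 µM. OD read at 570 nm against a 620 nm reference. Untreated control OD taken as 100% viability. IC50 derived from the concentration–response curves. Mean ± SD, n = 8 wells, from three independent experiments.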

[7] = tested on: Caco-2; test: Growth inhibition of human Caco2 cells at 30 uM after 48 hrs by MTT assay; assay type: functional, cell-based; outline: as §1
[8] = tested on: PC-3; test: Growth inhibition of human PC3 cells at 50 uM after 48 hrs by MTT assay; assay type: functional; settings: PC-3, 48 h, read-out: GI; outline: as §1
[9] = tested on: HL-60; test: Induction of apoptosis in human HL60 cells assessed as apoptotic bodies at 20 uM after 24 hrs by Hoechst 33258 staining; assay type: functional, cell-based
Outline: (§4)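 HL-60 cells (1 × 10⁶/2 ml) treated 24 h at 15 and 20 µM, pelleted at 300 g and washed. Stained with Hoechst 33258, then examined under an inverted fluorescence microscope (10×, UV excitation) for nuclear condensation, blebbing and apoptotic bodies.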

[10] = tested on: HL-60; test: Induction of apoptosis in human HL60 cells assessed as nuclear blebbing after 24 hrs by Hoechst 33258 staining; assay type: functional, cell-based; outline: as §4
[11] = tested on: HL-60; test: Cell cycle arrest in human HL60 cells assessed as G2/M phase cells at 15 uM after 24 hrs by PI staining-based flow cytometric analysis (reference value: 3%); assay type: functional
[12] = tested on: HL-60; test: Cytotoxicity against human HL60 cells after 24 hrs by MTT assay; assay type: functional, cell-based; settings: HL-60, 24 h
Outline: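 HL-60 cells exposed 24 h to a range of concentrations, then MTT reduction measured. Untreated control OD taken as 100% viability; IC50 derived from the curve. Mean ± SD, n = 8 wells, three independent experiments.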

[13] = tested on: HL-60; test: Cell cycle arrest in human HL60 cells assessed as S phase cells at 15 uM after 24 hrs by PI staining-based flow cytometric analysis (reference value: 49%); assay type: functional
[14] = tested on: HL-60; test: Cell cycle arrest in human HL60 cells assessed as accumulation of G0/G1 phase cells after 24 hrs by PI staining-based flow cytometric analysis; assay type: functional
[15] = tested on: HL-60; test: Cell cycle arrest in human HL60 cells assessed as S phase cells at 20 uM after 24 hrs by PI staining-based flow cytometric analysis (reference value: 49%); assay type: functional
[16] = tested on: HL-60; test: Growth inhibition of human HL60 cells at 50 uM after 48 hrs by MTT assay; assay type: functional; settings: HL-60, 48 h, read-out: GI; outline: as §1
[17] = tested on: MIA PaCa-2; test: Growth inhibition of human MIAPaCa2 cells at 30 uM after 48 hrs by MTT assay; assay type: functional, cell-based; outline: as §1
[18] = tested on: MIA PaCa-2; test: Growth inhibition of human MIAPaCa2 cells at 50 uM after 48 hrs by MTT assay; assay type: functional; settings: MIA PaCa-2, 48 h, read-out: GI; outline: as §1
[19] = tested on: HL-60; test: Cell cycle arrest in human HL60 cells assessed as accumulation of G0/G1 phase cells at 20 uM after 24 hrs by PI staining-based flow cytometric analysis (reference value: 48%); assay type: functional
[20] = tested on: MIA PaCa-2; test: Cytotoxicity against human MIAPaCa2 cells after 48 hrs by MTT assay; assay type: functional, cell-based; settings: MIA PaCa-2, 48 h; outline: as §3
[21] = tested on: HL-60; test: Growth inhibition of human HL60 cells at 30 uM after 48 hrs by MTT assay; assay type: functional, cell-based; outline: as §1
[22] = tested on: ASPC1; test: Growth inhibition of human AsPC1 cells at 30 uM after 48 hrs by MTT assay; assay type: functional, cell-based; outline: as §1
[23] = tested on: HL-60; test: Induction of apoptosis in human HL60 cells at 10 uM after 24 hrs by PI-staining based flow cytometric analysis (reference value: 0.7 %); assay type: functional
[24] = tested on: HL-60; test: Cell cycle arrest in human HL60 cells assessed as G2/M phase cells at 5 uM after 24 hrs by PI staining-based flow cytometric analysis (reference value: 3%); assay type: functional
[25] = tested on: Caco-2; test: Growth inhibition of human Caco2 cells at 50 uM after 48 hrs by MTT assay; assay type: functional; settings: Caco-2, 48 h, read-out: GI; outline: as §1
[26] = tested on: HL-60; test: Induction of apoptosis in human HL60 cells at 20 uM after 24 hrs by PI-staining based flow cytometric analysis (reference value: 0.7 %); assay type: functional
[27] = tested on: HL-60; test: Cell cycle arrest in human HL60 cells assessed as S phase cells at 5 uM after 24 hrs by PI staining-based flow cytometric analysis (reference value: 49%); assay type: functional
[28] = tested on: MCF7; test: Growth inhibition of human MCF7 cells at 30 uM after 48 hrs by MTT assay; assay type: functional, cell-based; outline: as §1
[29] = tested on: HL-60; test: Induction of apoptosis in human HL60 cells assessed as nuclear condensation after 24 hrs by Hoechst 33258 staining; assay type: functional, cell-based; outline: as §4
[30] = tested on: MDA-MB-435; test: Growth inhibition of human MDA-MB-435 cells at 30 uM after 48 hrs by MTT assay; assay type: functional, cell-based; outline: as §1
[31] = tested on: HL-60; test: Induction of apoptosis in human HL60 cells at 5 uM after 24 hrs by PI-staining based flow cytometric analysis (reference value: 0.7 %); assay type: functional
[32] = tested on: HL-60; test: Cell cycle arrest in human HL60 cells assessed as accumulation of G0/G1 phase cells at 15 uM after 24 hrs by PI staining-based flow cytometric analysis (reference value: 48%); assay type: functional
[33] = tested on: HL-60; test: Cell cycle arrest in human HL60 cells assessed as G2/M phase cells at 20 uM after 24 hrs by PI staining-based flow cytometric analysis (reference value: 3%); assay type: functional
[34] = tested on: MCF7; test: Growth inhibition of human MCF7 cells at 50 uM after 48 hrs by MTT assay; assay type: functional; settings: MCF7, 48 h, read-out: GI; outline: as §1
[35] = tested on: ASPC1; test: Growth inhibition of human AsPC1 cells at 50 uM after 48 hrs by MTT assay; assay type: functional; settings: ASPC1, 48 h, read-out: GI; outline: as §1
[36] = tested on: HL-60; test: Cell cycle arrest in human HL60 cells assessed as G2/M phase cells at 10 uM after 24 hrs by PI staining-based flow cytometric analysis (reference value: 3%); assay type: functional
[37] = tested on: HL-60; test: Cell cycle arrest in human HL60 cells assessed as S phase cells at 10 uM after 24 hrs by PI staining-based flow cytometric analysis (reference value: 49%); assay type: functional
[38] = tested on: HL-60; test: Induction of apoptosis in human HL60 cells assessed as accumulation of sub-G0/G1 phase cells after 24 hrs by PI-staining based flow cytometric analysis; assay type: functional, cell-based
[39] = tested on: HL-60; test: Induction of apoptosis in human HL60 cells at 15 uM after 24 hrs by PI-staining based flow cytometric analysis (reference value: 0.7 %); assay type: functional
[40] = tested on: HL-60; test: Induction of mitochondrial membrane potential loss in human HL60 cells at 15 uM after 24 hrs by rhodamine-123 staining method (reference value: 7%); assay type: functional; outline: as §2
[41] = tested on: HL-60; test: Cell cycle arrest in human HL60 cells assessed as decrease in S phase cells after 24 hrs by PI staining-based flow cytometric analysis; assay type: functional
[42] = tested on: HL-60; test: Cell cycle arrest in human HL60 cells assessed as accumulation of G0/G1 phase cells at 5 uM after 24 hrs by PI staining-based flow cytometric analysis (reference value: 48%); assay type: functional
[43] = tested on: PC-3; test: Cytotoxicity against human PC3 cells after 48 hrs by MTT assay; assay type: functional, cell-based; settings: PC-3, 48 h; outline: as §3
[44] = tested on: HL-60; test: Induction of apoptosis in human HL60 cells assessed as DNA fragmentation at 20 uM after 24 hrs by SDS-PAGE analysis; assay type: functional, cell-based; settings: in the assay text read “agarose gel electrophoresis” for “SDS-PAGE analysis”
Outline: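 HL-60 cells (2 × 10⁶/3 ml/well) treated at 20 µM for 24 h. Lysed, then digested with RNase (400 µg/ml, 37 °C, 90 min) and proteinase K (200 µg/ml, 50 °C, 1 h). DNA extracted with phenol/chloroform/isoamyl alcohol and alcohol-precipitated. Run on 1.8% agarose gel at 70 V for 1 h, stained with ethidium bromide, and scored for laddering.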

CC1(C)CCc2cc(C(=O)/C=C/c3ccc(C#N)cc3)c3c(c2O1)CCC(C)(C)O3
Activity [1]: 56% | inhibition of growth at 50 µM [2]: 88% | growth inhibition (GI) [3]: Active | Activity [4]: 61% | Activity [5]: Dose-dependent effect | IC50 [6]: 12 µM | growth inhibition (GI) [7]: Active | inhibition of growth at 50 µM [8]: 76% | Activity [9]: Active | Activity [10]: Dose-dependent effect | Activity [11]: 4% | IC50 [12]: 16 µM | Activity [13]: 23% | Activity [14]: Dose-dependent effect | Activity [15]: 9% | inhibition of growth at 50 µM [16]: 93% | growth inhibition (GI) [17]: Active | inhibition of growth at 50 µM [18]: 76% | Activity [19]: 88% | IC50 [20]: 12 µM | growth inhibition (GI) [21]: Active | growth inhibition (GI) [22]: Active | Activity [23]: 11% | Activity [24]: 6% | inhibition of growth at 50 µM [25]: 93% | Activity [26]: 71% | Activity [27]: 46% | growth inhibition (GI) [28]: Active | Activity [29]: Dose-dependent effect | growth inhibition (GI) [30]: Active | Activity [31]: 1% | Activity [32]: 73% | Activity [33]: 3% | inhibition of growth at 50 µM [34]: 78% | inhibition of growth at 50 µM [35]: 48% | Activity [36]: 5% | Activity [37]: 39% | Activity [38]: Dose-dependent effect | Activity [39]: 31% | Activity [40]: 49% | Activity [41]: Dose-dependent effect | Activity [42]: 48% | IC50 [43]: 7 µM | Activity [44]: Active

COc1ccc(/C=C/C(=O)c2cc3c(c4c2OC(C)(C)CC4)OC(C)(C)CC3)cc1
inhibition of growth at 50 µM [2]: 53% | inhibition of growth at 50 µM [8]: 63% | inhibition of growth at 50 µM [16]: 5% | inhibition of growth at 50 µM [18]: 30% | inhibition of growth at 50 µM [25]: 16% | inhibition of growth at 50 µM [34]: 7% | inhibition of growth at 50 µM [35]: 12%

CC1(C)CCc2cc(C(=O)/C=C/c3ccccc3)c3c(c2O1)CCC(C)(C)O3
inhibition of growth at 50 µM [2]: 47% | inhibition of growth at 50 µM [8]: 51% | inhibition of growth at 50 µM [16]: 32% | inhibition of growth at 50 µM [18]: 24% | inhibition of growth at 50 µM [25]: 34% | inhibition of growth at 50 µM [34]: 14% | inhibition of growth at 50 µM [35]: 17%
